{"source": "ChEMBL document CHEMBL1240470", "about": "“Synthesis and evaluation of some novel dibenzo[b,d]furan carboxylic acids as potential anti-diabetic agents” (Eur J Med Chem, 2010)", "note": "Active and inactive are the calls of the source. The calls are words filed in the database; no cut-off is given here."}
{"target": "T1, Tyrosine-protein phosphatase non-receptor type 1 (Homo sapiens, UniProt P18031)", "T1 sequence (P18031 whole entry)": "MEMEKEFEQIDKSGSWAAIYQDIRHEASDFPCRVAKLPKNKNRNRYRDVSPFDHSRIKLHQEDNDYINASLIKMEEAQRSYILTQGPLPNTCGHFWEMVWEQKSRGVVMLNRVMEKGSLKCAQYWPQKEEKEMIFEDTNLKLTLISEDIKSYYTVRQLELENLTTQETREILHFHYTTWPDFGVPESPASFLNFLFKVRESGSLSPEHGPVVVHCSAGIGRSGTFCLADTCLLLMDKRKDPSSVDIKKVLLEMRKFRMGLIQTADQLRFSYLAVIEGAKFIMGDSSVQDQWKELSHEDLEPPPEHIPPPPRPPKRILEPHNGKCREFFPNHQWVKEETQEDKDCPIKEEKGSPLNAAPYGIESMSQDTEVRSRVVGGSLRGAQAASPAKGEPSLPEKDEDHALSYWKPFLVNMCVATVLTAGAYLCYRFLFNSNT", "assay": "not given", "details": "not given", "units": {"IC50": "nM", "Ki": "nM"}}
{"smiles": "Nc1ccc(-c2nc(-c3ccc4oc5c(C(=O)O)cccc5c4c3)cs2)cc1", "IC50": 185}
{"smiles": "O=C(O)c1cccc2c1oc1ccc(-c3csc(-c4ccc(N5CCCCC5)cc4)n3)cc12", "IC50": 121}
{"smiles": "O=C(O)c1cccc2c1oc1ccc(-c3csc(-c4ccc([N+](=O)[O-])cc4)n3)cc12", "IC50": 201}
{"smiles": "CN(C)c1ccc(-c2nc(-c3ccc4oc5c(C(=O)O)cccc5c4c3)cs2)cc1", "IC50": 257}
{"smiles": "O=C(O)/C=C/c1ccc(-c2nc(-c3ccc4oc5c(C(=O)O)cccc5c4c3)cs2)cc1", "IC50": 620}
{"smiles": "O=C(O)/C=C/c1cccc(-c2nc(-c3ccc4oc5c(C(=O)O)cccc5c4c3)cs2)c1", "IC50": 551}
{"smiles": "O=C(O)c1cccc2c1oc1ccc(-c3csc(-c4ccc(N5CCOCC5)cc4)n3)cc12", "IC50": 280}
{"smiles": "O=C(O)c1cccc2c1oc1ccc(-c3csc(-c4cc(Br)c(C(=O)[C@H](Cc5ccccc5)C(=O)O)c(Br)c4)n3)cc12", "IC50": 177}
{"smiles": "CC1CN(c2ccc(-c3nc(-c4ccc5oc6c(C(=O)O)cccc6c5c4)cs3)cc2)CC(C)O1", "note": "(stereo unspecified)", "IC50": 187}
{"smiles": "O=C(O)c1cccc2c1oc1ccc(-c3csc(-c4cccc(I)c4)n3)cc12", "IC50": 425}
{"smiles": "O=C(O)c1cccc2c1oc1ccc(-c3csc(-c4ccc(I)cc4)n3)cc12", "IC50": 395}
{"smiles": "CCc1cc(C[C@H]2NC(=O)CN(CCCCOc3cccc(O)c3C(=O)OC)C2=O)ccc1N(C(=O)C(=O)O)c1ccccc1C(=O)O", "note": "[OXALYLAMINOBENZOIC ACID]", "IC50": 38, "Ki": 18}
{"smiles": "O=C(O)c1cccc2c1oc1ccc(-c3csc(-c4ccc(N5CCCC5)cc4)n3)cc12", "IC50": 82}
{"smiles": "Cc1nc(-c2ccc(Cl)cc2)sc1OCCc1cc(C(O)(C(=O)O)C(F)(F)F)ccc1OCc1ccccc1", "note": "(stereo unspecified)", "IC50": 3200}
{"smiles": "O=C(O)c1ccc(-c2nc(-c3ccc4oc5c(C(=O)O)cccc5c4c3)cs2)cc1", "IC50": 388}
{"smiles": "Cc1ccc(-c2nc(-c3ccc4oc5c(C(=O)O)cccc5c4c3)cs2)cc1", "IC50": 515}
{"tested_on": "Mus musculus", "assay": "Antidiabetic activity in ob/ob mouse assessed as whole blood glucose at 10 mg/kg, ip measured on day 10 (reference value: 138 +/- 8 mg/dL)", "type": "functional", "details": "route intraperitoneal", "units": {"Activity": "mg/dL"}}
{"smiles": "O=C(O)c1cccc2c1oc1ccc(-c3csc(-c4ccc(N5CCCC5)cc4)n3)cc12", "Activity": 93}
{"tested_on": "Mus musculus", "assay": "Antidiabetic activity in ob/ob mouse assessed as fasting plasma glucose at 10 mg/kg, ip measured on day 14 (RVb = 194 +/- 17 mg/dL)", "type": "functional", "details": "route intraperitoneal", "units": {"Activity": "mg/dL"}}
{"smiles": "O=C(O)c1cccc2c1oc1ccc(-c3csc(-c4ccc(N5CCCC5)cc4)n3)cc12", "Activity": 93}
{"tested_on": "Mus musculus", "assay": "Antidiabetic activity in ob/ob mouse assessed as fasting plasma glucose at 10 mg/kg measured on day 14 (RVb = 194 +/- 17 mg/dL)", "details": "not given", "units": {"Activity": "mg/dL"}}
{"smiles": "O=C(O)c1cccc2c1oc1ccc(-c3csc(-c4ccc(N5CCCC5)cc4)n3)cc12", "Activity": 124}
{"species_on_record": "Mus musculus", "assay": "not given", "details": "Blood, 10 mg/kg"}
{"smiles": "O=C(O)c1cccc2c1oc1ccc(-c3csc(-c4ccc(N5CCCC5)cc4)n3)cc12", "inhibition": "Active"}
{"target": "T2, Tyrosine-protein phosphatase non-receptor type 2 (Homo sapiens, UniProt P17706)", "T2 sequence (P17706 whole entry)": "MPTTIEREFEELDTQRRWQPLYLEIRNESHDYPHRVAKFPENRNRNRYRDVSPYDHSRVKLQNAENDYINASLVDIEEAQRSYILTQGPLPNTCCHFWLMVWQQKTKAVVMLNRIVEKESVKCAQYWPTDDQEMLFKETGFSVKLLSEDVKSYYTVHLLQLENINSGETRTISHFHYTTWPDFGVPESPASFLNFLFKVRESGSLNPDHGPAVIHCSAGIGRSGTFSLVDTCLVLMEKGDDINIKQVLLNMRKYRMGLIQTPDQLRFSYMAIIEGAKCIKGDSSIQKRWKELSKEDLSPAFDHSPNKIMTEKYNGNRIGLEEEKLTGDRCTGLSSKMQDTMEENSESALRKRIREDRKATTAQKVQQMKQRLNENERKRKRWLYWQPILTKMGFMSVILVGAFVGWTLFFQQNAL", "assay": "Inhibition of human recombinant TCPTP after 30 mins by spectrophotometry", "details": "not given", "method_in_brief": "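In-house human recombinant enzyme (40 ng) was preincubated with inhibitor (1% DMSO) for 10 min at 37 °C in 25 mM Hepes pH 7.0 containing 3 mM DTT, 0.15 M NaCl, 1 mM EDTA and 0.01% NP-40. Reaction was started with 2.5 mM pNPP and followed at 405 nm for 30 min at 37 °C, then quenched with NaOH. Activity came from a p-nitrophenol standard curve.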", "units": {"IC50": "nM", "Ki": "nM"}}
{"smiles": "Nc1ccc(-c2nc(-c3ccc4oc5c(C(=O)O)cccc5c4c3)cs2)cc1", "IC50": 693}
{"smiles": "O=C(O)c1cccc2c1oc1ccc(-c3csc(-c4ccc(N5CCCCC5)cc4)n3)cc12", "IC50": 2070}
{"smiles": "O=C(O)c1cccc2c1oc1ccc(-c3csc(-c4ccc([N+](=O)[O-])cc4)n3)cc12", "IC50": 348}
{"smiles": "CN(C)c1ccc(-c2nc(-c3ccc4oc5c(C(=O)O)cccc5c4c3)cs2)cc1", "IC50": 961}
{"smiles": "O=C(O)/C=C/c1ccc(-c2nc(-c3ccc4oc5c(C(=O)O)cccc5c4c3)cs2)cc1", "IC50": 983}
{"smiles": "O=C(O)/C=C/c1cccc(-c2nc(-c3ccc4oc5c(C(=O)O)cccc5c4c3)cs2)c1", "IC50": 794}
{"smiles": "O=C(O)c1cccc2c1oc1ccc(-c3csc(-c4ccc(N5CCOCC5)cc4)n3)cc12", "IC50": 1630}
{"smiles": "O=C(O)c1cccc2c1oc1ccc(-c3csc(-c4cc(Br)c(C(=O)[C@H](Cc5ccccc5)C(=O)O)c(Br)c4)n3)cc12", "IC50": 3140}
{"smiles": "CC1CN(c2ccc(-c3nc(-c4ccc5oc6c(C(=O)O)cccc6c5c4)cs3)cc2)CC(C)O1", "note": "(stereo unspecified)", "IC50": 1430}
{"smiles": "O=C(O)c1cccc2c1oc1ccc(-c3csc(-c4cccc(I)c4)n3)cc12", "IC50": 1620}
{"smiles": "O=C(O)c1cccc2c1oc1ccc(-c3csc(-c4ccc(I)cc4)n3)cc12", "IC50": 1870}
{"smiles": "CCc1cc(C[C@H]2NC(=O)CN(CCCCOc3cccc(O)c3C(=O)OC)C2=O)ccc1N(C(=O)C(=O)O)c1ccccc1C(=O)O", "note": "[OXALYLAMINOBENZOIC ACID]", "IC50": 136, "Ki": 65}
{"smiles": "O=C(O)c1cccc2c1oc1ccc(-c3csc(-c4ccc(N5CCCC5)cc4)n3)cc12", "IC50": 1660}
{"smiles": "O=C(O)c1ccc(-c2nc(-c3ccc4oc5c(C(=O)O)cccc5c4c3)cs2)cc1", "IC50": 2100}
{"smiles": "Cc1ccc(-c2nc(-c3ccc4oc5c(C(=O)O)cccc5c4c3)cs2)cc1", "IC50": 730}
{"species_on_record": "Mus musculus", "assay": "not given", "details": "Plasma, 10 mg/kg"}
{"smiles": "O=C(O)c1cccc2c1oc1ccc(-c3csc(-c4ccc(N5CCCC5)cc4)n3)cc12", "inhibition": "inactive"}
{"target": "Receptor-type tyrosine-protein phosphatase F (Homo sapiens, UniProt P10586)", "sequence (P10586 whole entry)": "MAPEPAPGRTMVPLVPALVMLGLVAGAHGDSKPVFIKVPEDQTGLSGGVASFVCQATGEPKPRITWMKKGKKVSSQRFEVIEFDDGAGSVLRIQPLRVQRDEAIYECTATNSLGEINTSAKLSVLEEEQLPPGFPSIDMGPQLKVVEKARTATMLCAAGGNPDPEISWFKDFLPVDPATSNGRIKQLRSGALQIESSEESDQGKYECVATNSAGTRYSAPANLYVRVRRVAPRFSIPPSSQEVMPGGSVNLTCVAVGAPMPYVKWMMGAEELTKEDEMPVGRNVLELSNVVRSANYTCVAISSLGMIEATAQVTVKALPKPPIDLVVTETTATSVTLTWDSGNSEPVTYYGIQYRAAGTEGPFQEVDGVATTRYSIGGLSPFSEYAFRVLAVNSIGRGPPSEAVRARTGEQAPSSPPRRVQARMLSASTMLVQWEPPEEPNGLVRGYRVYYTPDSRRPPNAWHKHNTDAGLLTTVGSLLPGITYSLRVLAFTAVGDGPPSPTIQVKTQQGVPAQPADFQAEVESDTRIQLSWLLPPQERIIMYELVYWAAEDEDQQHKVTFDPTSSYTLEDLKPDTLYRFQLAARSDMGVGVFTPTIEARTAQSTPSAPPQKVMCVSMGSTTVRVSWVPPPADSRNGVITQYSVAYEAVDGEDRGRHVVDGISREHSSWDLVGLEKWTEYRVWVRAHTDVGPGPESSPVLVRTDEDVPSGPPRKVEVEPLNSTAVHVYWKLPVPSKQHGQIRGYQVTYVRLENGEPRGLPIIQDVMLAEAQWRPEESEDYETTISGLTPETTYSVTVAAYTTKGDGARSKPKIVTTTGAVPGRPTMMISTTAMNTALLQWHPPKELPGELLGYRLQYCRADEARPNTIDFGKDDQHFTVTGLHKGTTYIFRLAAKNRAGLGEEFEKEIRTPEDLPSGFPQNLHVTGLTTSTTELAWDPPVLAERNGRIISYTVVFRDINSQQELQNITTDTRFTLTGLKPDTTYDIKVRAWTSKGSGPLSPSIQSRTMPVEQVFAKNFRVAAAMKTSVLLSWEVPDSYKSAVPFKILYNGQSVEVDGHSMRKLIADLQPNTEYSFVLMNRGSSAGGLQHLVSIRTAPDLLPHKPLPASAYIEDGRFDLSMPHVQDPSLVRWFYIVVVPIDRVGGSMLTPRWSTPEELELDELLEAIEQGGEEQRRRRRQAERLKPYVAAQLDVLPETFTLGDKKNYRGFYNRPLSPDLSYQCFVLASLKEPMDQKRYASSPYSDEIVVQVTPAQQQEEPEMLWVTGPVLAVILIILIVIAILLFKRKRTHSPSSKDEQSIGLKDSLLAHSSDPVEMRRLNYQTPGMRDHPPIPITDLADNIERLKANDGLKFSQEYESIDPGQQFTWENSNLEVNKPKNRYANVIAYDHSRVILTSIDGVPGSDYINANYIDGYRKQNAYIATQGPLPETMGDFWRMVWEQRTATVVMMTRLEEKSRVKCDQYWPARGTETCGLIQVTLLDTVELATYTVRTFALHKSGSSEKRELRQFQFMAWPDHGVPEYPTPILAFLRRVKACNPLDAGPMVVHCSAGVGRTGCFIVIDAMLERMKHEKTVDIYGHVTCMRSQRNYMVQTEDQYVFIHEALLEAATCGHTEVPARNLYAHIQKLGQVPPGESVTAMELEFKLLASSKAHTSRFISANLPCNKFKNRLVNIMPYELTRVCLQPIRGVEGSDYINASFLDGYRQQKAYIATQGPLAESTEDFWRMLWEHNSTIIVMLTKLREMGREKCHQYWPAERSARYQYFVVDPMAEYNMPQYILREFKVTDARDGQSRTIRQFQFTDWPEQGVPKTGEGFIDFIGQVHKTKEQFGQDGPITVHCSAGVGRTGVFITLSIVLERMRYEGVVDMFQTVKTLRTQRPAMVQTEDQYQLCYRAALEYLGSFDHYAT", "assay": "not given", "details": "not given", "units": {"IC50": "nM"}}
{"smiles": "O=C(O)c1cccc2c1oc1ccc(-c3csc(-c4ccc(N5CCCCC5)cc4)n3)cc12", "IC50": 2070}
{"smiles": "O=C(O)c1cccc2c1oc1ccc(-c3csc(-c4ccc([N+](=O)[O-])cc4)n3)cc12", "IC50": 2870}
{"smiles": "CN(C)c1ccc(-c2nc(-c3ccc4oc5c(C(=O)O)cccc5c4c3)cs2)cc1", "IC50": 3750}
{"smiles": "O=C(O)/C=C/c1ccc(-c2nc(-c3ccc4oc5c(C(=O)O)cccc5c4c3)cs2)cc1", "IC50": 1980}
{"smiles": "O=C(O)/C=C/c1cccc(-c2nc(-c3ccc4oc5c(C(=O)O)cccc5c4c3)cs2)c1", "IC50": 2070}
{"smiles": "O=C(O)c1cccc2c1oc1ccc(-c3csc(-c4ccc(N5CCOCC5)cc4)n3)cc12", "IC50": 2940}
{"smiles": "O=C(O)c1cccc2c1oc1ccc(-c3csc(-c4cc(Br)c(C(=O)[C@H](Cc5ccccc5)C(=O)O)c(Br)c4)n3)cc12", "IC50": 3570}
{"smiles": "CC1CN(c2ccc(-c3nc(-c4ccc5oc6c(C(=O)O)cccc6c5c4)cs3)cc2)CC(C)O1", "note": "(stereo unspecified)", "IC50": 2140}
{"smiles": "O=C(O)c1cccc2c1oc1ccc(-c3csc(-c4cccc(I)c4)n3)cc12", "IC50": 2100}
{"smiles": "CCc1cc(C[C@H]2NC(=O)CN(CCCCOc3cccc(O)c3C(=O)OC)C2=O)ccc1N(C(=O)C(=O)O)c1ccccc1C(=O)O", "note": "[OXALYLAMINOBENZOIC ACID]", "IC50": 410}
{"smiles": "O=C(O)c1cccc2c1oc1ccc(-c3csc(-c4ccc(N5CCCC5)cc4)n3)cc12", "IC50": 2990}
{"smiles": "O=C(O)c1ccc(-c2nc(-c3ccc4oc5c(C(=O)O)cccc5c4c3)cs2)cc1", "IC50": 3250}
{"smiles": "Cc1ccc(-c2nc(-c3ccc4oc5c(C(=O)O)cccc5c4c3)cs2)cc1", "IC50": 1320}
{"tested_on": "Mus musculus", "assay": "Antidiabetic activity in ob/ob mouse assessed as plasma cholesterol level at 10 mg/kg, ip measured on day 14 (RVb = 193 +/- 4 mg/dL)", "type": "functional", "details": "route intraperitoneal", "units": {"Activity": "mg/dL"}}
{"smiles": "O=C(O)c1cccc2c1oc1ccc(-c3csc(-c4ccc(N5CCCC5)cc4)n3)cc12", "Activity": 138}
{"tested_on": "Mus musculus", "assay": "Antidiabetic activity in ob/ob mouse assessed as decrease in body weight at 10 mg/kg, po measured on day 15", "type": "functional, organism-based", "parameters": "dose 10 mg/kg", "details": "not given"}
{"smiles": "CN(CCOc1ccc(CC2SC(=O)NC2=O)cc1)c1ccccn1.O=C(O)/C=C\\C(=O)O", "note": "(stereo unspecified) [ROSIGLITAZONE MALEATE]", "inhibition": "inactive"}
{"species_on_record": "Mus musculus", "assay": "not given", "details": "10 mg/kg"}
{"smiles": "O=C(O)c1cccc2c1oc1ccc(-c3csc(-c4ccc(N5CCCC5)cc4)n3)cc12", "inhibition": "Active"}
{"tested_on": "Mus musculus", "assay": "Antidiabetic activity in ob/ob mouse assessed as whole blood glucose at 10 mg/kg, po measured on day 10 (reference value: 139 +/- 8 mg/dL)", "details": "not given", "units": {"Activity": "mg/dL"}}
{"smiles": "CN(CCOc1ccc(CC2SC(=O)NC2=O)cc1)c1ccccn1.O=C(O)/C=C\\C(=O)O", "note": "(stereo unspecified) [ROSIGLITAZONE MALEATE]", "Activity": 90}
{"tested_on": "Mus musculus", "assay": "Antidiabetic activity in ob/ob mouse assessed as reduction in fed-state whole blood glucose at 10 mg/kg, po measured on day 7", "type": "functional, organism-based", "parameters": "dose 10 mg/kg", "details": "not given"}
{"smiles": "CN(CCOc1ccc(CC2SC(=O)NC2=O)cc1)c1ccccn1.O=C(O)/C=C\\C(=O)O", "note": "(stereo unspecified) [ROSIGLITAZONE MALEATE]", "inhibition": "Active"}
